In ChEMBL document CHEMBL4190259, “Constituents of Polygala flavescens ssp. flavescens and Their Activity as Inhibitors of Human Lactate Dehydrogenase” (J Nat Prod, 2017) one finds IC50 data, which are given here for 11 molecules.

The structures appear in SMILES notation.

Broadly, the IC50 is the point on the concentration scale where inhibition reaches its midpoint. The low end stands for higher potency, the high end for lower potency.

The assay has as its target L-lactate dehydrogenase A chain (Homo sapiens, UniProt P00338). Kind of assay: Inhibition of human liver LDH5 using pyruvate as substrate and NADH as cofactor measured after 15 mins by fluorescence assay. Summed up:
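Purified human LDH isoform 5, forward reaction (pyruvate to lactate) in 100 mM phosphate buffer pH 7.4 with 200 μM pyruvate and 40 μM NADH. Seven concentrations from 500 to 0.7 μM, each in duplicate, DMSO not above 4%. NADH consumption read by fluorescence (ex 340, em 460 nm) after 15 min. Compound background fluorescence or quenching subtracted. IC50 from concentration–response curves.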
The molecule `C[C@@H]1O[C@@H](OC[C@H]2O[C@@H](Oc3c(-c4ccc(O)c(O)c4)oc4cc(O)cc(O)c4c3=O)[C@H](O)[C@@H](O)[C@@H]2O)[C@H](O)[C@H](O)[C@H]1O` [RUTIN] displayed an IC50 of more than 500 µM. Next, `C[C@@H]1O[C@@H](OC[C@H]2O[C@@H](Oc3c(-c4ccc(O)c(O)c4)oc4cc(O)cc(O)c4c3=O)[C@H](O[C@@H]3OC[C@](O)(COC(=O)/C=C/c4ccc(O)cc4)[C@H]3O)[C@@H](O)[C@@H]2O)[C@H](O)[C@H](O)[C@H]1O`: more than 500 µM; `CC(=O)O[C@@H]1[C@H](O[C@@H]2OC[C@](O)(CO)[C@H]2O)[C@@H](O[C@@H]2O[C@@H](C)[C@H](O)[C@@H](O)[C@H]2O)[C@H](OC(=O)[C@]23CCC(C)(C)C[C@H]2C2=CC[C@@H]4[C@@]5(C)C[C@H](O)[C@H](O[C@@H]6O[C@H](CO)[C@@H](O)[C@H](O)[C@H]6O)[C@@](C)(C(=O)O)[C@@H]5CC[C@@]4(C)[C@]2(C)CC3)O[C@H]1C`: more than 500 µM; `O=C(OC[C@H]1O[C@@](CO)(O[C@H]2O[C@H](CO)[C@@H](O)[C@H](O[C@@H]3O[C@H](CO)[C@@H](O)[C@H](O)[C@H]3O)[C@H]2O)[C@@H](O)[C@@H]1O)c1ccccc1`: more than 500 µM. As for `C[C@@H]1O[C@@H](OC[C@H]2O[C@@H](Oc3c(-c4ccc(O)c(O)c4)oc4cc(O)cc(O)c4c3=O)[C@H](O[C@@H]3OC[C@](O)(COC(=O)c4ccccc4)[C@H]3O)[C@@H](O)[C@@H]2O)[C@H](O)[C@H](O)[C@H]1O`, the figure is more than 500 µM. As for `COc1cc(/C=C/C(=O)OC[C@@]2(O)CO[C@@H](O[C@H]3[C@H](Oc4c(-c5ccc(O)c(O)c5)oc5cc(O)cc(O)c5c4=O)O[C@H](CO[C@@H]4O[C@@H](C)[C@H](O)[C@@H](O)[C@H]4O)[C@@H](O)[C@@H]3O)[C@@H]2O)cc(OC)c1O`, the figure is more than 500 µM. The molecule `COc1cc(/C=C/C(=O)OC[C@@]2(O)CO[C@@H](O[C@H]3[C@H](Oc4c(-c5ccc(O)c(O)c5)oc5cc(O)cc(O)c5c4=O)O[C@H](CO[C@@H]4O[C@@H](C)[C@H](O)[C@@H](O)[C@H]4O)[C@@H](O)[C@@H]3O)[C@@H]2O)ccc1O` came in with an IC50 of more than 500 µM. Regarding `C[C@@H]1O[C@@H](OC[C@H]2O[C@@H](Oc3c(-c4ccc(O)c(O)c4)oc4cc(O)cc(O)c4c3=O)[C@H](O[C@@H]3OC[C@](O)(CO)[C@H]3O)[C@@H](O)[C@@H]2O)[C@H](O)[C@H](O)[C@H]1O`, the IC50 is more than 500 µM. `COc1cc(/C=C/C(=O)OC[C@H]2O[C@H](O[C@]3(CO)O[C@H](CO)[C@@H](O)[C@@H]3OC(=O)/C=C/c3cc(OC)c(O)c(OC)c3)[C@H](O)[C@@H](O[C@@H]3O[C@H](CO)[C@@H](O)[C@H](O)[C@H]3O)[C@@H]2O)cc(OC)c1O`: half-maximal inhibition (IC50) required 191 µM. As for `CC(=O)OC[C@H]1O[C@H](O[C@]2(CO)O[C@H](COC(=O)c3ccccc3)[C@@H](O)[C@@H]2O)[C@H](O)[C@@H](O[C@@H]2O[C@H](CO)[C@@H](O)[C@H](O)[C@H]2O)[C@@H]1O`, the figure is more than 500 µM. As to `COc1cc(/C=C/C(=O)OC[C@H]2O[C@H](O[C@]3(CO)O[C@H](CO)[C@@H](O)[C@@H]3OC(=O)/C=C/c3cc(OC)c(O)c(OC)c3)[C@H](O)[C@@H](O)[C@@H]2O)cc(OC)c1O`, the midpoint of inhibition, the IC50, lay at 90.4 µM.
